{"source": "ChEMBL document CHEMBL5705891", "about": "“Small-molecule kinase inhibitors provide insight into Mps1 cell cycle function” (Nat Chem Biol, 2010)", "key": {"[1]": {"target": "TRAF2 and NCK-interacting protein kinase (Homo sapiens) (UniProt Q9UKE5)", "assay": "Inhibition of TNIK (unknown origin) assessed as residual enzyme activity at 10 uM by Ambit kinase binding assay relative to control"}, "[2]": {"target": "Serine/threonine-protein kinase Nek2 (Homo sapiens) (UniProt P51955)", "assay": "Inhibition of NEK2 (unknown origin) assessed as residual enzyme activity at 10 uM by Ambit kinase binding assay relative to control"}, "[3]": {"target": "Serine/threonine-protein kinase Nek1 (Homo sapiens) (UniProt Q96PY6)", "assay": "Inhibition of NEK1 (unknown origin) assessed as residual enzyme activity at 10 uM by Ambit kinase binding assay relative to control"}, "[4]": {"target": "Serine/threonine-protein kinase 16 (Homo sapiens) (UniProt O75716)", "assay": "Inhibition of STK16 (unknown origin) assessed as residual enzyme activity at 10 uM by Ambit kinase binding assay relative to control"}, "[5]": {"target": "Bone morphogenetic protein receptor type-1B (Homo sapiens) (UniProt O00238)", "sequence (O00238 whole entry)": "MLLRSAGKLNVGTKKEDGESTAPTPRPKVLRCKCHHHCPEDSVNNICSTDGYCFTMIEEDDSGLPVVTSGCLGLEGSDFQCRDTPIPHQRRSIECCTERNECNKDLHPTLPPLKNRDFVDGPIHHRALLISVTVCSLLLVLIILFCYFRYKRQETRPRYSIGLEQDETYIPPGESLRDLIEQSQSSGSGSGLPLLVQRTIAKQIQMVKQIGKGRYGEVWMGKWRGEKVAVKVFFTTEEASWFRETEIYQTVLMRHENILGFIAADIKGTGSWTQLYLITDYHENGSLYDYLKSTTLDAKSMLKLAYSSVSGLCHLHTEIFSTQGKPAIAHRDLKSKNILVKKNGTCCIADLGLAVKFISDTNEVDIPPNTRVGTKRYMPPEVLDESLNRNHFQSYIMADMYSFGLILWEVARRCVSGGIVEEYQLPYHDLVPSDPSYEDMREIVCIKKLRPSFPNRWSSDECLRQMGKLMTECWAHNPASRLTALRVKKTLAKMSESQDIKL", "assay": "Inhibition of BMPR1B (unknown origin) assessed as residual enzyme activity at 10 uM by Ambit kinase binding assay relative to control"}, "[6]": {"target": "Aurora kinase C (Homo sapiens) (UniProt Q9UQB9)", "sequence (Q9UQB9 whole entry)": "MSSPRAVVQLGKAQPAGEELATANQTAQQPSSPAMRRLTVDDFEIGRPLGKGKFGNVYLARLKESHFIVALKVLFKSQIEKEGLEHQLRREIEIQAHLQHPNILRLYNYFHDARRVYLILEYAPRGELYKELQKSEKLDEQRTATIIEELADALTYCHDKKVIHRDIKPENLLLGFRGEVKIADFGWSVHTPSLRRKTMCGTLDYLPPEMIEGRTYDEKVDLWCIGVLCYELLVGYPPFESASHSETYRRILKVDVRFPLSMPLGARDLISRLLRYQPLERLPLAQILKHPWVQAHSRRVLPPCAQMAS", "assay": "Inhibition of AURKC (unknown origin) assessed as residual enzyme activity at 10 uM by Ambit kinase binding assay relative to control"}, "U2OS [7]": {"tested_on": "U2OS", "assay": "Induction of multipolar anaphases in thymidine-treated human U2OS cells expressing H2B-GFP and Plk4 overexpression measured for 30 mins by time lapse imaging analysis", "format": "functional, cell-based", "method_in_brief": "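Doxycycline-inducible Plk4 U2OS cells expressing H2B-GFP were blocked with thymidine for 18 hrs and released into doxycycline (2 μg·ml⁻¹) for 10 hrs. A second 18-hr thymidine block followed, then release for 6 hrs before 5 μM inhibitor, with or without Plk4 induction. Cells were imaged by time-lapse at 37°C, 5% CO₂, timed from NEBD, and bipolar versus multipolar anaphases were scored. Values are mean ± SD of 3 independent experiments.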"}, "HCT-116 [8]": {"tested_on": "HCT-116", "assay": "Induction of apoptosis in human HCT-116 cells assessed as increase in cleaved PARP level at 5 to 10 uM measured for 24 to 48 hrs in presence of Z-VAD-FMK by immunoblot analysis", "format": "functional, cell-based", "details": "dose 5-10 µM, time 24-48 hrs"}, "[9]": {"target": "Leukocyte tyrosine kinase receptor (Homo sapiens, UniProt P29376)", "sequence (P29376 whole entry)": "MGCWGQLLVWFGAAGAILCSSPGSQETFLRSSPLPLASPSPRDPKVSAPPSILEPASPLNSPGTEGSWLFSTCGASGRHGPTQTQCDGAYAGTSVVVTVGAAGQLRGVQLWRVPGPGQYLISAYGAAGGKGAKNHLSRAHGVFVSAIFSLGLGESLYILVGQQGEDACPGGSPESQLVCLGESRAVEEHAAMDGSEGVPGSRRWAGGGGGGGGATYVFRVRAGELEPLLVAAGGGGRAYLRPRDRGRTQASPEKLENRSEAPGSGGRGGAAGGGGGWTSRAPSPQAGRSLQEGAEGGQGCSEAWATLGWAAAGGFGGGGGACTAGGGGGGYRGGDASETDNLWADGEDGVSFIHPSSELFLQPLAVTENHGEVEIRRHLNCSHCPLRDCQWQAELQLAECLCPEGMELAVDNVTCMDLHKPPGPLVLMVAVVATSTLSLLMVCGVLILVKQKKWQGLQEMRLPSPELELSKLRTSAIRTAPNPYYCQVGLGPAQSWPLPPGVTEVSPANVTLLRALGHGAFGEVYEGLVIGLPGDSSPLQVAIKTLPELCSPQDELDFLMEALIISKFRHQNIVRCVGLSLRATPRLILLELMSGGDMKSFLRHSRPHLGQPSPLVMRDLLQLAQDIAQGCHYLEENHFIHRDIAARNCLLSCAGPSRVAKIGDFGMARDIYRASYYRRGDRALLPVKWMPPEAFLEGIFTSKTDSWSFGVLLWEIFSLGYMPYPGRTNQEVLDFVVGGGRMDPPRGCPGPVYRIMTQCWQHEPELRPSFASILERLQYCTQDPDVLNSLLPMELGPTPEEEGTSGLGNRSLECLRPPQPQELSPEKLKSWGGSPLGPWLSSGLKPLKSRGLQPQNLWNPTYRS", "assay": "Binding affinity to LTK (unknown origin) assessed as dissociation constant by Ambit kinase binding assay"}, "U2OS [10]": {"tested_on": "U2OS", "assay": "Induction of chromosome mis-segregation in human U2OS cells expressing histone H2B-GFP at 5 to 10 uM treated for 4 hrs followed by MG132 treatment for 30 to 60 mins and subsequent replacement of medium containing MG132 measured after 30 mins by immunofluoresence analysis", "format": "functional, cell-based", "details": "dose 5-10 µM, time 4.5-5 hrs"}, "UTRM10 [11]": {"tested_on": "UTRM10", "assay": "Inhibition of hyperphosphorylation of LAP-tagged Mps1 M602Q mutant (unknown origin) expressed in UTRM10 cells (unknown origin) measured after 90 mins by immunoblot analysis", "format": "cell-based", "details": "Homo sapiens"}, "HeLa S3 [12]": {"tested_on": "HeLa S3", "assay": "Effect on thymidine-treated human HeLa S3 cell populations after one cell doubling at 10 uM incubated for 4 hrs followed by thymidine release by immunofluorescence imaging analysis", "format": "functional, cell-based"}, "[13]": {"target": "ALK tyrosine kinase receptor (Homo sapiens, UniProt Q9UM73)", "sequence (Q9UM73 19-1620 limits assumed)": "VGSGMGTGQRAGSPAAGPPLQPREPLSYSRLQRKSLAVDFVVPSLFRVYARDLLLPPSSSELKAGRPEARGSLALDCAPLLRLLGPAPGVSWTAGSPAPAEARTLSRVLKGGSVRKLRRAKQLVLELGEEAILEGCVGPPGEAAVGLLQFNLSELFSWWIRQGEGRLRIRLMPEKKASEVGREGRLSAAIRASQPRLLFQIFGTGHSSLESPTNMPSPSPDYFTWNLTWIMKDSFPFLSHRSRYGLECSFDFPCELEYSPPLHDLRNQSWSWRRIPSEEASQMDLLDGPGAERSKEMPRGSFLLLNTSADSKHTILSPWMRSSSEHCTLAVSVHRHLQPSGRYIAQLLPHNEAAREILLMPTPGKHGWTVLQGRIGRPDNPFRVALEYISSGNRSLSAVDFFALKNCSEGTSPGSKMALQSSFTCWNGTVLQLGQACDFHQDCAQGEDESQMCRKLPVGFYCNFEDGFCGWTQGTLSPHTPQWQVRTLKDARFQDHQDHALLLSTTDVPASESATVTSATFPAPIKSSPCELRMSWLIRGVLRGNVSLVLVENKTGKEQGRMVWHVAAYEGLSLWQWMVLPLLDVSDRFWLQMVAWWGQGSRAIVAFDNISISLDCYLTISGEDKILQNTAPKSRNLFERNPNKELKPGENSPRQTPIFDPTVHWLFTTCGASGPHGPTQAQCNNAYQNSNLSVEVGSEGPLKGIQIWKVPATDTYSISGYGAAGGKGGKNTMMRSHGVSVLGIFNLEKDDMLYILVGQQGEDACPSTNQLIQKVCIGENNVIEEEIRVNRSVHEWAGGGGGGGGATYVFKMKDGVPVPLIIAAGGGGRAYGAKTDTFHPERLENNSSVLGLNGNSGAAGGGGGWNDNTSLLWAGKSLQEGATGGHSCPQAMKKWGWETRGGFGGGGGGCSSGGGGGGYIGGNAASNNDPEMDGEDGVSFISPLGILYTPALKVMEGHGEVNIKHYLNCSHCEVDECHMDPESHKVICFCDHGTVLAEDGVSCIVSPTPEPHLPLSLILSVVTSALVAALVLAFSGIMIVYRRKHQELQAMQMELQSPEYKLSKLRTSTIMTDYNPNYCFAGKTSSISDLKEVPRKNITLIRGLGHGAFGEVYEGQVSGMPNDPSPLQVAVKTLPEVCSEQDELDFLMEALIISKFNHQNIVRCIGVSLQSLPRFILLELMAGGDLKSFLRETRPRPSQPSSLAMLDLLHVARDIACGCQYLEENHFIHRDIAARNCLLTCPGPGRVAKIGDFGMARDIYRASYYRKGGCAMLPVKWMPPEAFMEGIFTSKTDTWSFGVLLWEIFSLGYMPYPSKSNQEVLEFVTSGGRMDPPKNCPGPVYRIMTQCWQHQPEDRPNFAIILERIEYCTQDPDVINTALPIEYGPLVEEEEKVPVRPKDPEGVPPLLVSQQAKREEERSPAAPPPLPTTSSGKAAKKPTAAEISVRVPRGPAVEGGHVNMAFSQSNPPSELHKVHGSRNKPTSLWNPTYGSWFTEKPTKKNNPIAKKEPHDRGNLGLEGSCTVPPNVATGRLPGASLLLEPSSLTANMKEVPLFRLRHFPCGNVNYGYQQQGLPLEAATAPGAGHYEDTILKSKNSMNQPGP", "assay": "Inhibition of ALK (unknown origin) assessed as residual enzyme activity at 10 uM by Ambit kinase binding assay relative to control"}, "Activated CDC42 kinase 1": {"target": "Activated CDC42 kinase 1 (Homo sapiens, UniProt Q07912)", "sequence (Q07912 whole entry, looked up)": "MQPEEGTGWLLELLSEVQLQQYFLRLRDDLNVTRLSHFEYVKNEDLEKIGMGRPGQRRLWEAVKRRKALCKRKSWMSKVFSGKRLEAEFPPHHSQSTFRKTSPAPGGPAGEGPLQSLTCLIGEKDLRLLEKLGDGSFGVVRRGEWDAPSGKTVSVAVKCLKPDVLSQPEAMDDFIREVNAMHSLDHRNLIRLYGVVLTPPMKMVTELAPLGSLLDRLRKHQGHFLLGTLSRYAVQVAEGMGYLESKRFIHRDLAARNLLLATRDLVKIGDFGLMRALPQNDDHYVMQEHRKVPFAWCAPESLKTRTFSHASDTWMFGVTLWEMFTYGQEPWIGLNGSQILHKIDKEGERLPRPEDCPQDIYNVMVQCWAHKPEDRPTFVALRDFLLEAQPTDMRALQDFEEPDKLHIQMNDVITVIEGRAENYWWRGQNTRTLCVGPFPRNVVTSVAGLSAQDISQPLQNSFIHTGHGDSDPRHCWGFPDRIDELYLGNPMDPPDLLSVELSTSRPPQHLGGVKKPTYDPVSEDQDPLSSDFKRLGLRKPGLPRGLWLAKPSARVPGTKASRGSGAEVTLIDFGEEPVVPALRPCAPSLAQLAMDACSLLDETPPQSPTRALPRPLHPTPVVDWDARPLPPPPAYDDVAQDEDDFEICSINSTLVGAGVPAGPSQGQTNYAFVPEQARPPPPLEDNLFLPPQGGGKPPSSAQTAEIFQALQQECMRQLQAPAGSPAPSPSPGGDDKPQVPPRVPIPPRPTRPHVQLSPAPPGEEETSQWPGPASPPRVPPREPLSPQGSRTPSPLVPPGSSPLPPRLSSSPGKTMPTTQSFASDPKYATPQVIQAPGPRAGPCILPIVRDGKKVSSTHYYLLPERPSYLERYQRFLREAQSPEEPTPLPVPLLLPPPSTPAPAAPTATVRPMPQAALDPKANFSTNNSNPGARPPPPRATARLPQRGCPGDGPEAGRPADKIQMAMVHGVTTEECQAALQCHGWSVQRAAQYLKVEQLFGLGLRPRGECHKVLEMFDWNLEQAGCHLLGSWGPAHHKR", "assay": "Inhibition of TNK2 (unknown origin) assessed as residual enzyme activity at 10 uM by Ambit kinase binding assay relative to control"}, "UTRM10 [14]": {"tested_on": "UTRM10", "assay": "Upregulation of phosphorylated histone H3 level in UTRM10 cells (unknown origin) upto 1 uM by immunoblot analysis", "format": "functional, cell-based"}, "[15]": {"target": "Aurora kinase B (Homo sapiens) (UniProt Q96GD4)", "assay": "Inhibition of Aurora B phosphorylation at Thr232 in human U2OS cells by Western blot analysis", "format": "cell-based", "method_in_brief": "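Thymidine-released U2OS cells were treated with inhibitor or DMSO for 1 hr before mitotic entry, then with taxol (1 μM) plus MG132 (10 μM). Mitotic cells were collected by shake-off and immunoblotted for phospho-Aurora B (Thr232). Cyclin B served as the mitotic marker and the Mps1 mobility shift as autophosphorylation.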"}, "HCT-116 [16]": {"tested_on": "HCT-116", "assay": "Induction of accumulation of human HCT-116 cells with <2N DNA content at 10 uM incubated for 4 days by FACS analysis", "format": "functional, cell-based", "details": "time 4.0 day", "method_in_brief": "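HCT116 cells were treated with 10 μM compound or DMSO vehicle for the indicated times up to 96 h, then DNA content was profiled by flow cytometry.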"}, "[17]": {"target": "Misshapen-like kinase 1 (Homo sapiens) (UniProt Q8N4C8)", "assay": "Inhibition of MINK (unknown origin) assessed as residual enzyme activity at 10 uM by Ambit kinase binding assay relative to control"}, "HCT-116 [18]": {"tested_on": "HCT-116", "assay": "Antiproliferative activity against human HCT-116 with p53+/+ cells at 10 uM incubated for 4 days by Syto60 staining based assay", "format": "functional, cell-based", "details": "time 4.0 day", "method_in_brief": "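Proliferation read by Syto60 nucleic acid stain fluorescence (excitation 635 nm, emission 695 nm) after treatment for up to 96 h. Each time point normalized to its DMSO control. Mean ± SD from 4 independent experiments. Cells kept at 37°C, 5% CO2 in 10% FBS-supplemented medium.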"}, "HeLa": {"tested_on": "HeLa", "assay": "Antiproliferative activity against human HeLa cells assessed as loss of clonal survival upto 10 uM incubated for 10 days by crystal violet staining based assay", "format": "functional, cell-based", "details": "time 10.0 day", "method_in_brief": "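Colony outgrowth: cells plated at 200 cells per 60-mm dish, exposed to compound or DMSO vehicle and stained with crystal violet after 10 days. HCT116 grown in McCoy's 5A; A549 and HeLa in DMEM; hTERT-RPE1 in DMEM/F-12. All media had 10% FBS and penicillin/streptomycin, 37°C, 5% CO2. Quantified from 3 independent experiments, mean + SD, Student's t test.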"}, "HeLa S3 [19]": {"tested_on": "HeLa S3", "assay": "Effect on thymidine-treated human HeLa S3 cell populations after two cell doubling at 10 uM incubated for 4 hrs followed by thymidine release by immunofluorescence imaging analysis", "format": "functional, cell-based"}, "[20]": {"target": "Mitogen-activated protein kinase 1 (Homo sapiens, UniProt P28482)", "assay": "Binding affinity to ERK2 (unknown origin) assessed as dissociation constant by Ambit kinase binding assay"}, "U2OS [21]": {"tested_on": "U2OS", "assay": "Initiation of anaphase in human U2OS cells expressing histone H2B-GFP measured for 60 mins by fluorescence time-lapse microscopy", "format": "functional, cell-based", "details": "dose 5-10 µM", "method_in_brief": "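U2OS H2B-GFP cells were given DMSO or inhibitor and imaged by fluorescence time-lapse at 37°C, 5% CO₂, one frame every 2 min. NEBD-to-anaphase time was scored for 100 cells per population and plotted as cumulative percentage initiating anaphase.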"}, "TERT-RPE1": {"tested_on": "TERT-RPE1", "assay": "Antiproliferative activity against hTERT-RPE1 cells at 10 uM incubated for 4 days by Syto60 staining based assay", "format": "toxicity, cell-based", "details": "human, tert-rpe1, 96 h, time 4 day"}, "[22]": {"target": "Serine/threonine-protein kinase Chk2 (Homo sapiens) (UniProt O96017)", "sequence (O96017 whole entry)": "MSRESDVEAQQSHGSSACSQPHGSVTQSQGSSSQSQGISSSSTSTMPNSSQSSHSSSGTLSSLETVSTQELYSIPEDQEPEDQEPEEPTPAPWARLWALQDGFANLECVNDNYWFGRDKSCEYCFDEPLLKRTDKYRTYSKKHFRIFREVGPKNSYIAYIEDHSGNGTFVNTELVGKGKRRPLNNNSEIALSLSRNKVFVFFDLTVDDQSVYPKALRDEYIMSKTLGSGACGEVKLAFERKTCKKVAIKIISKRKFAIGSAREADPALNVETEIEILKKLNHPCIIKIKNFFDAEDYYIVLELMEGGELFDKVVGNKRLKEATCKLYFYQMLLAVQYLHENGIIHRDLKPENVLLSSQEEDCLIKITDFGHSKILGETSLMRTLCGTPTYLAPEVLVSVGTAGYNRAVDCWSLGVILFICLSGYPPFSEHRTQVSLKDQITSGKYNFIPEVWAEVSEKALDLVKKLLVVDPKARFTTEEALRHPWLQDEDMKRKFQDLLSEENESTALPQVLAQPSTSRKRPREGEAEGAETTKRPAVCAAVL", "assay": "Inhibition of CHEK2 (unknown origin) assessed as residual enzyme activity at 10 uM by Ambit kinase binding assay relative to control"}, "U2OS [23]": {"tested_on": "U2OS", "assay": "Reversal of nocodazole-induced mitotic arrest in human U2OS cells assessed as accumulation of 4N phosphorylated Histone H3-negative cells incubated for 16 hrs by flow cytometry", "format": "functional, cell-based", "details": "dose 5-10 µM"}}, "note": "Active and inactive are the calls of the source. The rule behind the calls is not given here."}
{"smiles": "O=C1c2ccccc2-c2n[nH]c3cccc1c23", "values": [{"measurement": "Activity", "setting": "[1]", "result": 18, "unit": "%"}, {"measurement": "Activity", "setting": "[2]", "result": 27, "unit": "%"}, {"measurement": "Activity", "setting": "[3]", "result": 15, "unit": "%"}, {"measurement": "Activity", "setting": "[4]", "result": 1.4, "unit": "%"}, {"measurement": "Activity", "setting": "[5]", "result": 5, "unit": "%"}, {"measurement": "Activity", "setting": "[6]", "result": 23, "unit": "%"}]}
{"smiles": "COc1cc(N2CCC(O)CC2)ccc1Nc1cc(Nc2ccccc2S(=O)(=O)C(C)C)c2cc[nH]c2n1", "values": [{"measurement": "Activity", "setting": "U2OS [7]", "result": "Active"}, {"measurement": "Activity", "setting": "HCT-116 [8]", "result": "inactive"}, {"measurement": "Kd", "setting": "[9]", "result": 0.029, "unit": "µM"}, {"measurement": "Activity", "setting": "U2OS [10]", "result": "Active"}, {"measurement": "inhibition", "setting": "UTRM10 [11]", "result": "inactive"}, {"measurement": "Activity", "setting": "HeLa S3 [12]", "result": "inactive"}, {"measurement": "Activity", "setting": "[13]", "result": 8.9, "unit": "%"}, {"measurement": "Activity", "setting": "Activated CDC42 kinase 1", "result": 14, "unit": "%"}, {"measurement": "Activity", "setting": "UTRM10 [14]", "result": "Active"}, {"measurement": "inhibition", "setting": "[15]", "result": "Active"}, {"measurement": "Activity", "setting": "HCT-116 [16]", "result": "Active"}, {"measurement": "Activity", "setting": "[17]", "result": 34, "unit": "%"}, {"measurement": "Activity", "setting": "HCT-116 [18]", "result": "Active"}, {"measurement": "Activity", "setting": "HeLa", "result": "Active"}, {"measurement": "Activity", "setting": "HeLa S3 [19]", "result": "inactive"}, {"measurement": "Kd", "setting": "[20]", "result": 2.9, "unit": "µM"}, {"measurement": "Activity", "setting": "U2OS [21]", "result": "Dose-Dependent Effect"}, {"measurement": "Activity", "setting": "TERT-RPE1", "result": "Toxic"}, {"measurement": "Activity", "setting": "[22]", "result": 7.3, "unit": "%"}, {"measurement": "Activity", "setting": "U2OS [23]", "result": "Dose-Dependent Effect"}]}
